Published values collected from several papers.
Compare with care: the assays were run in different laboratories.
EDNRB: Endothelin receptor type B (EDNRB, Homo sapiens, UniProt P24530)
MAOB: Amine oxidase [flavin-containing] B (MAOB, Homo sapiens, UniProt P27338)
MMP9 Q279R: Matrix metalloproteinase-9 (MMP9, Homo sapiens, UniProt P14780, Q279R)

CN(CCN1CCC(OC(=O)Nc2ccccc2-c2ccccc2)CC1)C(=O)c1ccc(CN2CCC(C(N)=O)CC2)cc1  inhibition (EDNRB; ligand displacement, radioligand; 1 µM): 11%
O=C(Nc1cccnn1)N1CCN([C@@H]2CCOc3cc(C(F)(F)F)ccc32)CC1  inhibition (EDNRB; cell-free assay; 20 µM): -5%
C[C@@H]1CCCN1CCCCOc1ccc2occc(=O)c2c1  inhibition (MAOB; enzyme activity, inhibitor, fluorescence; 10 µM): 28%
c1ccc(C(NCCNC(c2ccccc2)c2ccccc2)c2ccccc2)cc1  inhibition (MAOB; enzyme activity, inhibitor; 10 µM): 5%
COc1ccc(S(=O)(=O)N2CCCCC2)cc1C  inhibition (EDNRB; ligand displacement, radioligand; 10 µM): < 30%
N=C(N)c1ccc2cc(OC(=O)c3ccc(N=C(N)N)cc3)ccc2c1  inhibition (MMP9 Q279R; enzyme activity, inhibitor; 10 µM): 11%
CN1CCN(CCCOc2ccc3occc(=O)c3c2)CC1  inhibition (MAOB; enzyme activity, inhibitor, fluorescence; 10 µM): 20%
CC(C)C[C@H](NC(=O)[C@H]1O[C@@H]1C(=O)O)C(=O)NCCCCN=C(N)N  inhibition (Cathepsin L2 (CTSV, Homo sapiens, UniProt O60911); enzyme activity, inhibitor; 0.5 µM): 94%
COCc1c(-c2cc3cc(C)cc(OC)c3s2)c2c(N)ncnn2c1CN1CCNC(=O)C1  inhibition (MAOB; enzyme activity, inhibitor; 10 µM): 5%
CN(C)C(=O)COC(=O)Cc1ccc(OC(=O)c2ccc(NC(=N)N)cc2)cc1  inhibition (TNFAIP3 (Homo sapiens, UniProt P21580); enzyme activity, inhibitor; 10 µM): 4%
Cc1ccc(OP(=O)(Oc2ccc(C)cc2)Oc2ccc(C)cc2)cc1  inhibition (Cholinesterase (Bche, Mus musculus, UniProt Q03311); enzyme activity, inhibitor; mouse; oral, 240 mg/kg): 20%
COc1cc(Nc2ncc(F)c(Nc3ccc4c(n3)NC(=O)C(C)(C)O4)n2)cc(OC)c1OC  inhibition (Phosphatidylinositol 3-kinase C2 domain-containing subunit gamma (PIK3C2G, Homo sapiens, UniProt O75747); binding, competition with immobilised ligand; 10 µM): 48%
COc1ccc(S(=O)(=O)N(CC(=O)NO)CC(C)C)cc1  inhibition (MMP9 Q279R; enzyme activity, inhibitor; 0.1 µM): 96%
